SKKanGAS inh: S. pyogenes SKKanGAS growth inhibitors in kanamycin, primary screen, streptokinase expression inhibitor project, SKKanGAS strain, BacTiter-Glo luminescence | AID 1662, 2009 | 6 h | inhibition, % at 7.5 µM | 1.3% of 300,000 active;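 active = mean replicate score, as percent of positive control median, at least 50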;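 also: strain carries kanamycin resistance gene driven by streptokinase promoter and grows in 40 µg/ml kanamycin; loss of luminescence reflects streptokinase promoter inhibition or plain growth inhibition; 0% = median of DMSO wells and 100% = positive control at its reference dose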
KCC2 mod: KCC2 cotransporter modulators, thallium flux, primary screen, cell-based, HEK293 KCC2, FluoZin-2 fluorescence, MLSMR. Solute carrier family 12 member 5 (Homo sapiens), Q9H2X9. KCC2 cells, thallium flux FluoZin-2 fluorescence. B-score of Tl+ flux slope (higher = more flux/activation; lower = inhibition) at 10 µM. 2.2% of 190,000 active. AID 1456, 2008;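 active = thallium flux slope and its plate-corrected score both differing from the plate sample mean at a set confidence after two filtering rounds, in either direction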;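 also: slope of fluorescence scaled to starting intensity during 10 to 20 s after thallium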
Insulin prom up: insulin promoter activators in MIN6 cells, imaging, high-content screening, mouse beta cells; MIN6 insulin promoter-GFP reporter; active compounds read high; z-score at 5 µM; 0.3% of 190,000 active; AID 1625, 2009;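 active = z-score above 3 at 5 µM with at least 500 cells counted in the well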
Autophagy mod: autophagy modulators in MEF cells, primary screen, imaging, high-content, MEF GFP-LC3; AID 463193, 2010; calls only at 10 µM (by protocol); MEF GFP-LC3 puncta imaging; test concentration mostly 10 µM; 0.98% of 190,000 active;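 active = percentage of spot-positive cells more than 3 SD above its plate mean, without a fluorescence outlier flag or 80% toxicity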;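 also: spot-positive cell cutoff set from DMSO-treated cells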
Rad51 HR inh: human RAD51 strand exchange inhibitors, primary screen, biochemical, fluorescence | 0.085% of 200,000 active | inhibition, % at 10 µM | DNA repair protein RAD51 homolog 1 (Homo sapiens), Q06609 | hRad51 DNA strand exchange, fluorescence dequenching;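 active = inhibition above 40% at the single screening dose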;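 also: 0% = DMSO control wells and 100% = blanks with heterologous ssDNA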
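System: human Rad51 nucleoprotein filaments preassembled on unlabelled ssDNA. Reagent: labelled 47-mer dsDNA for strand exchange. Schedule: 30-min compound preincubation and 15-min exchange, both room temperature. Measured by: FRET fluorescence dequenching, excitation 485 nm, emission 520 nm. Read-out: Fluorescence-based percent inhibition, control- and blank-normalised. Benchmarks: plate controls and plate blanks.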
WT yeast gro inh: growth inhibition of WT strain, primary screen, mitochondrial fusion inhibitor project, WT and mutant strains, chemical genetic; mitochondrial fusion phenotypic screen; 2.1% of 190,000 active; inhibition, % at 10 µM; in the data active = inhibition above about 58%; tested in S. cerevisiae
* marks the source's active call; other numbers are inactive results; i = inactive; ? = inconclusive; . = no result shown; + = active, no number. In the library only some 4.2% were active in any assay of this set; here they are far more common.

SMILES	SKKanGAS inh	KCC2 mod	Insulin prom up	Autophagy mod	Rad51 HR inh	WT yeast gro inh
Cc1ccc(SCC(=O)N2c3ccccc3Sc3ccccc32)cc1	51*	.	0.67	i	-8	42
O=[N+]([O-])c1ccc(O)c(/C=N/NC(=S)Nc2ccc(Cl)cc2Cl)c1	117*	9.2*	0.94	.	12	.
O=C(c1ccccn1)N(Cc1ccco1)C1(C(=O)NC2CCCC2)CCCCC1	1	0.69	.	i	-2	13
COc1cccc(N2CCN(CC(=O)Nc3ccc(SC(F)F)cc3)CC2)c1	4	0.18	-1.2	i	-7	63*
CCN(CCCn1c(SCC#N)nc2ccccc2c1=O)c1ccccc1	61*	-2	-2.1	i	1	-6
COC(=O)CCC(=O)COc1ccc(OC)cc1C#N	2	1	0.05	i	4	91*
CCOC(=O)C1=C(C)N(C)C(=S)NC1c1cc(OC)ccc1OC (stereo not drawn)	2	-1.9	-0.14	i	-11	-5
CC(=O)[C@@]1(O)CC[C@H]2[C@@H]3CCC4=CC(=O)CC[C@]4(C)[C@H]3CC[C@@]21C	-4	0.61	.	i	-5	-5
O=C(Nc1ccc(S(=O)(=O)Nc2ncccn2)cc1)c1ccc2ncsc2c1	2	.	-0.11	.	-25	.
CC(=O)Nc1cccc(N=NN2CCCCC2)c1	.	-0.2	-0.39	i	-9	-7
COc1ccc(Nc2nc(NC(C)(C)C)nc(N3CCCC3)n2)c(OC)c1	20	1.5	-0.03	i	.	84*
CCCn1c(=O)c(C(=O)NNC(=O)c2ccccc2Cl)c(O)c2ccccc21	86*	.	.	.	.	.
Cn1c(N/N=C/c2ccccc2)nc2sc3c(c2c1=O)CCC3	-6	1	-0.19	i	9	62*
O=C(Nc1nnc(SCc2ccc(F)cc2)s1)c1ccc2c(c1)C(=O)N(c1ccccc1Cl)C2=O	54*	.	0.86	i	.	5
CCn1c(O)c(N=NC(=O)c2ccc(CSc3nncn3C)cc2)c2ccccc21	-4	-0.6	0.89	i	10	-12
Cc1ccc(C(=O)NCCNC(=O)c2ccco2)cn1	-3	.	.	.	.	.
COc1ccc(Nc2ncnc3scc(-c4ccc(OC)cc4)c23)cc1	50*	-1.2	0.03	i	-1	72*
CCOC(=O)/C(=C/Nc1ccc(F)c(F)c1)[N+](=O)[O-]	-3	-0.67	-0.2	.	-5	.
COc1ccc2cc3cc(C(=O)NCCN4CCc5ccccc5C4)sc3nc2c1	2	-0.33	-0.05	i	5	58*
C=CCN(C(=O)CCC(=O)Nc1cc(C)on1)C(C(=O)NC1CCCC1)c1ccc(OC)cc1OC (stereo not drawn)	0	.	.	.	.	.
CCSc1nnc(NC(=O)c2ccccn2)s1	68*	2.3	-0.66	i	-3	58
CSc1n[nH]c2nc3c(c(=O)n12)C1(CCCCC1)Cc1ccccc1-3	60*	.	0.12	.	-1	.
CCC(=NCc1ccc(Cl)c(Cl)c1)c1nc(-c2ccco2)oc1O	6	-1.1	-1.3	i	2	67*
Cc1ccc(S(=O)(=O)N(C)C)cc1NC(=O)CCc1ccccc1	-13	-2.1	-0.22	.	.	.
CCc1nnc2c(NCCc3ccccc3)nc3ccccc3n12	-6	.	.	.	.	.
SMILES	SKKanGAS inh	KCC2 mod	Insulin prom up	Autophagy mod	Rad51 HR inh	WT yeast gro inh
Cc1ccc(C(=O)NCC(=O)NC23CC4CC(CC(C4)C2)C3)cc1	-2	.	.	.	.	.
CCCCCCC(=O)NNC(=O)c1c(O)c2ccccc2n(CCC)c1=O	92*	2.6	.	i	-7	-12
COc1ccc(C(=O)NC(=S)Nc2ccc(CN3CCOCC3)cc2)cc1OC	13	0.41	-0.77	.	9	.
O=C1CSC(c2ccc(F)cc2)N1c1nc2ccccc2s1 (stereo not drawn)	7	0.37	1.1	i	9	75*
CCN(CC)CCOC(=O)c1ccc(N/C=C(/C#N)c2nc(-c3ccc4c(c3)OCO4)cs2)cc1	19	0.99	-0.46	.	-26	.
Cc1c2c(nc3c(C)cccc13)OC(C)C2 (stereo not drawn)	-1	-0.53	0.15	+	-6	1
O=C(O)C1CCN(c2nc(-c3ccccc3)nc3c2oc2ccccc23)CC1	7	-2.8*	0.4	i	3	50
Oc1c(CN2CCCCC2)cc(COCc2ccccc2)c2cccnc12	-2	.	?	i	0	1
O=C(CSc1nnc(C2CC2)n1Cc1ccco1)NCC(F)(F)F	9	1.1	0.17	i	0	-15
COC(=O)C1=C(C)NC2=C(C1c1ccc(O)cc1)S(=O)(=O)c1ccccc12 (stereo not drawn)	3	0.19	0.36	i	4	23
O=C(O)c1ccccc1Nc1ccc([N+](=O)[O-])c2nonc12	9	.	.	.	.	.

From PubChem BioAssay
